This is a sample that favours compounds with a hit; in the whole collection about 2.2% have one here.
FLuc stim CS: FLuc activators, initial screening, artefact control for FLuc-dependent activation tests, biochemical, ATPlite luminescence | Luciferin 4-monooxygenase (Photinus pyralis), P08659 | ATPlite luciferase biochemical, 10 min; 0 = ATP-free wells, 1 = DMSO control | activation factor at 10 µM | 200,000 tested, under 10 active | AID 1027, 2008;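 active means luciferase activation factor, scaled between plate controls, of at least 2 with compound at 10 µM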
Target sequence (P08659 whole entry, looked up): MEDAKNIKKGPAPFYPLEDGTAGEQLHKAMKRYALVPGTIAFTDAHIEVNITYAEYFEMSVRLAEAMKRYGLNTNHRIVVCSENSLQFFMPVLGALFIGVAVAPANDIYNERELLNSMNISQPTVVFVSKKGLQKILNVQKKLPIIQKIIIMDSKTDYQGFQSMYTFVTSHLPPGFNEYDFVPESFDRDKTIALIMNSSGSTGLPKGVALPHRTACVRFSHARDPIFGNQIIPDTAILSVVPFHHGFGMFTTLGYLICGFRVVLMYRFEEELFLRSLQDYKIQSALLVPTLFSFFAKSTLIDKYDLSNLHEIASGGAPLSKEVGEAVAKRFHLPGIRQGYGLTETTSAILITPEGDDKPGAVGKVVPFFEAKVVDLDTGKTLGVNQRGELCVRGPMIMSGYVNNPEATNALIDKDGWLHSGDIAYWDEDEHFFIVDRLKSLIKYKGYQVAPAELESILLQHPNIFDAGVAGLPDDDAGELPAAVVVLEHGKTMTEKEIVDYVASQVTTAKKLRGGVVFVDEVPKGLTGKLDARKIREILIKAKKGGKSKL
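test system = cell-free luciferase reagent | medium = PBS as buffer for the ATP substrate | dosing = test compounds dosed from 2 mM stocks in 100% DMSO | incubation = 10 min at ambient temperature | detection = luminescence measurement of luciferase light output | benchmarks = low control with PBS replacing ATP, high control enzyme plus ATP without compound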
NF-kB neuron act: activators of NF-kB expression in neurons, primary screen, cell-based, HTS | human neuronal cells, NF-kB reporter expression; stronger effect = higher value | fold change at 12.5 µM | 1.6% of 190,000 active; in the data active means fold change above about 3.3
TRAIL sens C8: viability loss with TRAIL in NB7+C8 cells, primary screen, TRAIL sensitizer project, cell-based, ATPlite luminescence. inhibition (viability loss, TRAIL sensitization), % at 10 µM. 1% of 360,000 active;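 active means compounds causing at least 50% loss of cell viability in the single-dose screen, relative to plate controls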
APP 5'UTR act: activators of APP 5'UTR luciferase reporter, primary screen, SH-SY5Y cells; SH-SY5Y APP 5'UTR luciferase reporter, luminescence; zero percent = DMSO vehicle wells; activation, % at 2 µM; 1% of 190,000 active; AID 1276, 2008;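 active means activation above a set limit, based on mean plus 3 SD of controls, cut at about 140% in these data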
FLuc inhib CS: firefly luciferase enzyme inhibitors, primary screen, artefact control for luciferase-based inhibitor screens, biochemical, luminescence, ATPLite; 10 min; 1.5% of 200,000 active; Luciferin 4-monooxygenase (Photinus pyralis), P08659; inhibition, % at 10 µM;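 active means inhibition above about 50% when tested at 10 µM, limit read from the data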
PPC-1+TRAIL kill: compounds killing PPC-1 cancer cells with TRAIL present, primary screen, TRAIL potentiator project, ATPLite luminescence, uHTS. PPC-1 cells + TRAIL, ATPLite viability luminescence. cell killing (% activity), % at 4 µM or 5 µM. AID 1443, 2008. 0.41% of 220,000 active;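 active means cell killing above 50% in the first pass at 4 µM, then a duplicate retest at 5 µM averaging 50% or more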;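 further: plate controls were cells with TRAIL plus DMSO for no effect and medium-only wells lacking cells for full effect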
An asterisk follows results filed as active; x = not tested or not shown.

SMILES | FLuc stim CS | NF-kB neuron act | TRAIL sens C8 | APP 5'UTR act | FLuc inhib CS | PPC-1+TRAIL kill
COc1ccc2nc(C)cc(N/N=C/c3cccc(OC)c3O)c2c1 | x | x | 51* | x | x | x
CCN(Cc1ccccc1)c1ccc(N=Nc2nn(C)c(C)c2[N+](=O)[O-])cc1 | 1 | 1.4 | -1 | 27 | 3 | 10
CCCC(=O)N1CCc2cc(-c3nc(N)sc3C)ccc21 | 0.8 | 2 | 9 | 42 | 15 | 12
O=C(Nc1cccc2cccnc12)C1CCCC1 | 1.1 | 1.1 | -14 | 21 | -7 | 14
O=C(CNc1ccc(Br)cc1)c1ccc(Br)s1 | x | x | 2 | x | x | x
CC(C)C(=O)Nc1cccc(-c2nc3ccccc3c(=O)o2)c1 | 0.9 | 0.95 | 19 | -1 | 6 | 35
O=C(NN=Cc1c(O)ccc2ccccc12)c1ccc2c(c1)OCO2 | x | x | 34 | x | x | x
Cc1ccn2cc(-c3ccc(NC(=O)c4ccco4)cc3)nc2c1 | 0.4 | 3.1 | 45 | 139* | 55* | 36
O=c1/c(=C\c2cccnc2)sc2nc3ccccc3n12 | 0.4 | 1.4 | -3 | 15 | 58* | 26
O=C1/C(=C/c2cccs2)COc2ccccc21 | 0.3 | 3 | 14 | 70 | 71* | 8
COc1ccccc1C(=O)Nc1nc2ccc(S(C)(=O)=O)cc2s1 | 0.8 | 0.99 | 35 | 22 | 20 | 25
COc1ccccc1N(CC(O)CN1CCOCC1)S(=O)(=O)c1ccccc1 (stereo unspecified) | x | x | -11 | x | x | x
Oc1ccc(-c2nc(-c3ccc(O)c(O)c3)cs2)cc1 | 1 | 3.8* | -47 | -94 | 2 | 29
CC(=O)N(CN1C(=O)c2ccccc2C1=O)c1cccc(C)c1 | 1.1 | 0.86 | -5 | 4 | -7 | 7
COC(=O)c1ccccc1NC(=O)CSc1nc2ccsc2c(=O)n1Cc1ccc(C(=O)O)cc1 | x | x | 5 | x | x | x
Cc1cc2[nH]c3c4ccccc4nc(C)c3c2cc1C | x | x | 83* | x | x | x
Cc1[nH]c2ccccc2c1C(=O)CSC(=S)N1CCCCC1 | 0.5 | 1.9 | 35 | 53 | 55* | 40
Cc1coc2c1C(=O)C(=O)c1c-2ccc2c(C)cccc12 | x | x | 54* | x | x | 28
CCN(CC)c1ccc(N=Nc2ncn[nH]2)cc1 | 0.2 | 2.6 | 48 | 49 | 82* | 47
O=S1(=O)CC(c2ccccc2)=NN=C(c2ccccc2)C1 | x | x | 75* | x | x | x
CC(Oc1ccccc1F)C(=O)NNC(=O)c1ccc(F)c(S(=O)(=O)N2CCOCC2)c1 (stereo unspecified) | x | x | -5 | x | x | x
Cc1cc(C)n2nc(-c3ccc(Br)cc3)cc2n1 | x | x | 8 | x | x | x
Cc1ccc(/C=C/C(=O)Nc2ccncc2)o1 | 0.9 | 1.3 | 10 | 20 | 12 | 0
CCCCN1C(=O)C(=O)N(c2ccccc2)C1=S | 0.8 | 3.4* | 3 | 87 | 20 | 17
CCN(CC)c1ccc2cc(-c3nc4ccccc4n3C)c(=O)oc2c1 | 0.8 | 4.1* | 29 | -87 | 24 | 13
SMILES | FLuc stim CS | NF-kB neuron act | TRAIL sens C8 | APP 5'UTR act | FLuc inhib CS | PPC-1+TRAIL kill
CCN(CC)CC(C)(C)C(=O)/C=C/c1ccc(/C=C/C(=O)C(C)(C)CN(CC)CC)cc1 | x | x | 92* | x | x | x
O=C(NC1CCCCC1)C(c1cccnc1)N(C(=O)CCl)c1ccc(F)cc1 (stereo unspecified) | 1.1 | 0.09 | 94* | x | -8 | 1
COC(=O)[C@@]12C[C@@H](CC(=O)NCCc3ccccc3OC)C(=O)N(Cc3cccc4ccccc34)C1=CCC(C)(C)C2 | x | x | 2 | x | x | x
Oc1c(Cl)cc(Cl)cc1C=Nc1cc(C(F)(F)F)ccc1N1CCc2ccccc2C1 | x | x | 53* | x | x | 37
Clc1ccc(OCc2nn3c(C4CCCCC4)nnc3s2)cc1 | 1.1 | 0.91 | 57* | 2 | -7 | 7
O=C(COC(=O)c1cccc(NC(=O)c2ccco2)c1)c1ccc(Br)cc1 | 0.4 | 1.2 | -15 | 27 | 60* | -11
COC(=O)c1nn(-c2ccc(C)cc2)c2nnc(Cc3ccccc3)c(=O)n12 | 1.1 | 1.1 | -2 | -6 | -6 | 8
COc1ccccc1NC(=O)NCc1ccccc1F | 0.7 | 1.3 | 3 | 16 | 26 | 0
CS(=O)(=O)c1ccc2nc(NC(=O)c3ccccc3Br)sc2c1 | x | x | 4 | x | x | x
Cc1ccc(C)c(N2CCN(C(=O)CCc3nc(-c4ccc(F)cc4)no3)CC2)c1 | x | x | 3 | x | x | x
Cc1ccc(NS(=O)(=O)c2c(C)noc2C)cc1 | x | x | 12 | x | x | x
O=C(NN=C1CCC(=NNC(=O)c2ccccn2)CC1)c1ccccn1 | 1.1 | 1.4 | -5 | 171* | -6 | 10
Cc1ccc(C(=O)Nc2ncc3c(n2)CC(c2ccco2)CC3=O)cc1 (stereo unspecified) | 0.9 | 1.2 | 10 | 31 | 13 | 31
Oc1ccc(N2CCN(C(=S)NCCc3ccccc3)CC2)cc1 | 1.1 | 4.7* | 7 | -1 | -5 | 28
CC(C)c1ccc(/C=C/c2ccc(=O)n(C)n2)cc1 | 0.2 | 7.5* | 62* | 122 | 83* | 39
COc1ccc(/C=N/n2c(-c3cccs3)n[nH]c2=S)cc1 | 1 | 5.2* | 1 | 8 | -3 | 2
CCOC(=O)c1cccc(NC(=O)/C=C/c2ccc([N+](=O)[O-])cc2)c1 | 0.9 | 0.93 | 76* | -10 | 14 | 7
CC1CCC2(CC1)NC(=O)N(NC(=O)C1CCN(C(=O)c3ccc(Cl)cc3)CC1)C2=O (stereo unspecified) | x | x | 11 | x | x | x
O=C(/C=C/Sc1ccccc1)c1ccccc1 | 0.1 | 5.2* | -3 | 18 | 88* | 19
Cc1ccc([C@@H]2C[C@H]3[C@@H](CN2S(=O)(=O)c2ccc(Cl)cc2)C(=O)C[C@@H](c2ccc(C)cc2)N3S(=O)(=O)c2ccc(Cl)cc2)cc1 | x | x | -1 | x | x | x
N/C(=N\OC(=O)c1cccc([N+](=O)[O-])c1)c1cccnc1 | 0.8 | 1.5 | 4 | -10 | 22 | 24
CC(O)C(NS(=O)(=O)c1ccc(Cl)cc1)C(=O)OCC(=O)c1ccc2c(c1)NC(=O)CO2 (stereo unspecified) | x | x | -45 | x | x | x
CN(C)c1ccc(/C=C/C(=O)c2ccc(O)cc2)cc1 | x | x | 63* | x | x | x
CCOC(COC(=O)c1ccccc1C(=O)O)c1ccccc1 (stereo unspecified) | x | x | -4 | x | x | x
O=C(/C=C/c1ccc(Cl)cc1Cl)N1CCc2ccccc21 | 0.4 | 2.9 | 61* | 103 | 63* | 38
Clc1ccccc1-c1nc(-c2cccnc2)no1 | 0.3 | 1.4 | 34 | 111 | 74* | 24
CC(C)Oc1cccc(-c2nnc(SCC(=O)Nc3ccc4c(c3)OCCO4)n2N)c1 | 1.1 | 0.76 | 1 | 3 | -6 | 9
